Laboratory results published in article PMC4229637 (British Journal of Cancer, 2014).
Like-named read-outs stand apart in the source and are kept apart here. One block for each compound: values may come before it.

Columns and labels:
[1] = Ridaforolimus concentration in whole blood; type: in vivo, human; conditions: cycle 1 day 8; Dalotuzumab (10 mg kg^–1 QW)+ridaforolimus (20 mg QD × 5); N=4; some samples up to 2.5 h post dose
patients = conditions: cited from earlier work; for main toxicities: single agent phase I
[2] = Dalotuzumab concentration in serum; type: in vivo, human; conditions: for Serum dalotuzumab, Median / Serum dalotuzumab, Range: cycle 1 day 8
[3] = MK-2206 plasma concentration; type: in vivo, human; conditions: for Plasma MK-2206, Median / Plasma MK-2206, Range: cycle 1 day 8
AKT1 = conditions: read-out: IC50 AKT1; ref Yap et al, 2011; cited from earlier work
AKT3 = conditions: read-out: IC50 AKT3; ref Yap et al, 2011; cited from earlier work
AKT2 = conditions: read-out: IC50 AKT2; ref Yap et al, 2011; cited from earlier work
[4] = ref Biondo et al, 2011, Yap et al; cited from earlier work
[5] = MK-0752 plasma concentration; type: in vivo, human
Summary of the method: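 Test compound was given orally at 1800 mg once weekly with IV anti-IGF-1R antibody once weekly, in 28-day cycles. Pre-dose plasma was taken weekly during cycle 1 and on day 1 of subsequent cycles. Plasma levels were quantified by validated HPLC-MS/MS.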

[6] = Dalotuzumab (7.5 mg kg^–1 QW)+MK-0752 (1800 mg QW), N=4
[7] = Dalotuzumab (10 mg kg^–1 QW)+MK-0752 (1800 mg QW), N=11
[8] = Dalotuzumab (10 mg kg^–1 QW)+MK-2206 (90 mg QW), N=3
[9] = Dalotuzumab (10 mg kg^–1 QW)+MK-2206 (135 mg QW), N=8
[10] = Dalotuzumab (10 mg kg^–1 QW)+MK-2206 (150 mg QW), N=10
[11] = Dalotuzumab (10 mg kg^–1 QW)+MK-2206 (200 mg QW), N=3
[12] = Dalotuzumab (10 mg kg^–1 QW)+ridaforolimus (20 mg QD × 5), N=2
[13] = phase I clinical trial of single-agent dalotuzumab, ref Atzori et al, 2011
[14] = cycle 1 day 8, Dalotuzumab (7.5 mg kg^–1 QW)+MK-0752 (1800 mg QW), N=3

Whole blood ridaforolimus, Median [1]: 86.7 ng ml^–1
Whole blood ridaforolimus, Range [1]: 3.12–184 ng ml^–1
Compound: CO[C@H]1C[C@@H]2CC[C@@H](C)[C@@](O)(O2)C(=O)C(=O)N2CCCC[C@H]2C(=O)O[C@H]([C@H](C)C[C@@H]2CC[C@@H](OP(C)(C)=O)[C@H](OC)C2)CC(=O)[C@H](C)/C=C(\C)[C@@H](O)[C@@H](OC)C(=O)[C@H](C)C[C@H](C)/C=C/C=C/C=C/1C [Ridaforolimus]
RP2D (patients; IV, 5 days every 2 weeks, ref Mita et al, 2008): 12.5 mg daily
Main adverse events (patients; single agent phase I trials, ref Mita et al, 2013, Mita et al, 2008): mucositis, fatigue, rash, nausea, diarrhoea, myelosuppression, and dyslipidaemia

Compound: Dalotuzumab: humanised IgG1 monoclonal antibody that binds IGF-1R
Serum dalotuzumab, Median [2, 6]: 39.3 μg ml^–1
Serum dalotuzumab, Range [2, 6]: 16.7–91.7 μg ml^–1
Serum dalotuzumab, Median [2, 7]: 41.7 μg ml^–1
Serum dalotuzumab, Range [2, 7]: 5.69–97.9 μg ml^–1
Serum dalotuzumab, Median [2, 8]: 33.8 μg ml^–1
Serum dalotuzumab, Range [2, 8]: 29.3–56.6 μg ml^–1
Serum dalotuzumab, Median [2, 9]: 52.2 μg ml^–1
Serum dalotuzumab, Range [2, 9]: 45.2–102 μg ml^–1
Serum dalotuzumab, Median [2, 10]: 63.5 μg ml^–1
Serum dalotuzumab, Range [2, 10]: 43.7–86.4 μg ml^–1
Serum dalotuzumab, Median [2, 11]: 52.3 μg ml^–1
Serum dalotuzumab, Range [2, 11]: 45.4–92.3 μg ml^–1
Serum dalotuzumab, Median [2, 12]: 49.6 μg ml^–1
Serum dalotuzumab, Range [2, 12]: 32.5–66.7 μg ml^–1
Trough concentrations (Ctrough) after the first administration ([2]; dalotuzumab 7.5 and 10 mg kg^–1, generally exceeded the target threshold level): > 25 μg ml^–1
Maximum tolerated dose (MTD) (patients; [13]): not reached
most common adverse events (patients; [13]): fatigue, hyperglycaemia, and back pain
recommended phase II dose (RP2D) (patients; [13]): 10 mg kg^–1 per week

dose proportional increase of Ctrough levels ([3]; MK-2206 90, 135, 150, and 200 mg QW): not discernible
Plasma MK-2206, Median [3, 8]: 12.9 nmol l^–1
Plasma MK-2206, Range [3, 8]: 10.3–20.4 nmol l^–1
Plasma MK-2206, Median [3, 9]: 29.1 nmol l^–1
Plasma MK-2206, Range [3, 9]: 0.687–41.1 nmol l^–1
Plasma MK-2206, Median [3, 10]: 9.08 nmol l^–1
Plasma MK-2206, Range [3, 10]: 0.736–26.7 nmol l^–1
Plasma MK-2206, Median [3, 11]: 37.6 nmol l^–1
Plasma MK-2206, Range [3, 11]: 20.3–50.9 nmol l^–1
Compound: NC1(c2ccc(-c3nc4ccn5c(=O)[nH]nc5c4cc3-c3ccccc3)cc2)CCC1 [MK-2206]
IC50 (AKT3): 65 nM
IC50 (AKT2): 12 nM
half-life [4]: 40 to 100 h
main toxicities (patients; ref Biondo et al, 2011, Yap et al): rash, nausea, vomiting, diarrhoea, and hyperglycaemia
RP2D (patients; single agent, weekly, ref Biondo et al, 2011): 135 to 200 mg

Plasma MK-0752, Median [5, 14]: 8.06 μmol l^–1
Plasma MK-0752, Range [5, 14]: 1.49–11.6 μmol l^–1
Plasma MK-0752, Median ([5]; cycle 1 day 8, Dalotuzumab (10 mg kg^–1 QW)+MK-0752 (1800 mg QW), N=11): 1.63 μmol l^–1
plasma trough levels, patients receiving 7.5 mg kg^–1 vs 10 mg kg^–1 dalotuzumab ([5]; weekly dosing with 1800 mg MK-0752): comparable
Compound: O=C(O)CC[C@H]1CC[C@@](c2cc(F)ccc2F)(S(=O)(=O)c2ccc(Cl)cc2)CC1 [MK-0752]
main toxicities (patients; ref Krop et al, 2012): fatigue, nausea, and diarrhoea
